Laboratory results taken from ChEMBL document CHEMBL3112419, “Hydroxy fatty acids for the delivery of dideoxynucleosides as anti-HIV agents” (Bioorg Med Chem Lett, 2014).
One block for each compound: values may come before it.

What was measured:
[1] = system: Human immunodeficiency virus 2; test: Antiviral activity against HIV-2 ROD infected in human MT4 cells; assay type: functional, organism-based; details: Human immunodeficiency virus 2, ISOLATE ROD
In short: (§1)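 MT-4 cell cultures infected with wild-type HIV-1 or HIV-2, with cytotoxicity assessed in parallel in the same cells. Lipid-nucleotide conjugates were purified as Na⁺ salts and tested as diastereomeric mixtures. Parent dideoxynucleosides were run alongside as references.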

[2] = system: Human immunodeficiency virus 2; test: Antiviral activity against HIV-2 ROD infected in human CEM/0 cells; assay type: functional, organism-based; details: Human immunodeficiency virus 2, ISOLATE ROD, CCRF-CEM
In short: (§2)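 HIV-2 strain ROD was tested in wild-type CEM (CEM/0) cells and in thymidine kinase-deficient CEM (CEM/TK⁻) cells. Conjugates were tested as diastereomeric mixtures, and parent nucleosides were included as references.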

[3] = Cytotoxicity against human CEM/0 cells; assay type: cell-based, CCRF-CEM
[4] = Cytotoxicity against human MT4 cells; assay type: cell-based; in short: as §1
[5] = system: Human immunodeficiency virus 2; test: Antiviral activity against HIV-2 ROD infected in thymidine kinase-deficient human CEM cells; assay type: functional, organism-based; details: Human immunodeficiency virus 2, ISOLATE ROD, CCRF-CEM; in short: as §2
[6] = system: Human immunodeficiency virus 1; test: Antiviral activity against HIV-1 3B infected in human MT4 cells; assay type: functional, organism-based; details: Human immunodeficiency virus 1, 3B; in short: as §1

Compound: CCCCCCCCCCCCCCCCC(OP(=O)(O)OC[C@@H]1C=C[C@H](n2cc(C)c(=O)[nH]c2=O)O1)C(=O)O (some centres not stated)
IC50 [1]: 0.4 µM
IC50 [2]: > 39.6 µM
CC50 [3]: 92.6 µM
CC50 [4]: 64.7 µM
IC50 [5]: > 39.6 µM
IC50 [6]: 0.4 µM

Compound: CCCCCCCCCCCCCCCC(CC(=O)O)OP(=O)(O)OC[C@@H]1C=C[C@H](n2cc(C)c(=O)[nH]c2=O)O1 (some centres not stated)
IC50 [1]: 16.2 µM
IC50 [2]: > 198 µM
CC50 [3]: > 198 µM
CC50 [4]: > 198 µM
IC50 [5]: > 39.6 µM
IC50 [6]: 10.9 µM

Compound: CCCCCCCCCCCCCCCCC(OP(=O)(O)OC[C@@H]1CC[C@H](n2ccc(N)nc2=O)O1)C(=O)O (some centres not stated)
IC50 [1]: 5.7 µM
IC50 [2]: 7.5 µM
CC50 [3]: 91.1 µM
CC50 [4]: 94.1 µM
IC50 [5]: > 40.5 µM
IC50 [6]: 9.7 µM

Second part, led by results:

IC50 [1]: > 278 µM
IC50 [2]: ≥ 36.6 µM
IC50 [5]: ≥ 81.9 µM
IC50 [6]: > 278 µM
Compound: Nc1ncnc2c1ncn2[C@H]1C=C[C@@H](CO)O1
CC50 [3]: 360 µM
CC50 [4]: 278 µM

IC50 [1]: 0.11 µM
IC50 [2]: 25.3 µM
IC50 [5]: > 39.1 µM
IC50 [6]: 0.19 µM
Compound: CCCCCCCCCCCCCCCCC(OP(=O)(O)OC[C@@H]1C=C[C@H](n2cnc3c(N)ncnc32)O1)C(=O)O (some centres not stated)
CC50 [3]: 81.3 µM
CC50 [4]: 97.8 µM

IC50 [1]: 0.4 µM
IC50 [2]: 8.8 µM
IC50 [5]: ≥ 120 µM
IC50 [6]: 0.26 µM
Compound: Cc1cn([C@H]2C=C[C@@H](CO)O2)c(=O)[nH]c1=O [STAVUDINE]
CC50 [3]: > 268 µM
CC50 [4]: 327 µM

IC50 [1]: 1.9 µM
IC50 [2]: 0.5 µM
IC50 [5]: 1.9 µM
IC50 [6]: 1 µM
Compound: Nc1ccn([C@H]2CC[C@@H](CO)O2)c(=O)n1 [ZALCITABINE]
CC50 [3]: 179 µM
CC50 [4]: 325 µM

IC50 [1]: 0.007 µM
IC50 [2]: 0.04 µM
IC50 [5]: > 14.9 µM
Compound: Cc1cn([C@H]2C[C@H](N=[N+]=[N-])[C@@H](CO)O2)c(=O)[nH]c1=O [ZIDOVUDINE]
CC50 [3]: > 468 µM
CC50 [4]: > 93.5 µM
